In ChEMBL document CHEMBL3525906, “A comprehensive assessment of repaglinide metabolic pathways: impact of choice of in vitro system and relative enzyme contribution to in vitro clearance” (Drug Metab Dispos, 2012):

Tests used:
[1] = Drug metabolism in human hepatocytes assessed as glucuronide formation by LC-MS/MS method; format: ADME, cell-based, Hepatocyte
Homo sapiens [2] = organism: Homo sapiens; assay: Ratio of AUC in human patient at 0.25 mg to AUC in human patient at 0.25 mg co-treated with itraconazole; format: ADME, organism-based; settings: in vivo
Homo sapiens [3] = organism: Homo sapiens; assay: Drug metabolism in human patient assessed as fold change in metabolite M2/M1 AUC ratio at 0.25 mg co-treated with montelukast relative to montelukast non-treated patient; format: ADME, organism-based; settings: in vivo
Cytochrome P450 3A4 [4] = target: T1, Cytochrome P450 3A4 (Homo sapiens, UniProt P08684); assay: Fraction metabolism via CYP3A4 in human liver microsomes; format: ADME
[5] = Drug metabolism in human hepatocytes assessed as 2-despiperidyl-2-(5-carboxypentylamine) repaglinide formation by LC-MS/MS method; format: ADME, cell-based, Hepatocyte
Homo sapiens [6] = organism: Homo sapiens; assay: Drug metabolism in human patient assessed as fold change in metabolite M2/M4 AUC ratio at 0.25 mg co-treated with telithromycin relative to telithromycin non-treated patient; format: ADME, organism-based; settings: in vivo
[7] = Unbound intrinsic clearance in human hepatic S9 fraction assessed as glucuronide formation measured per mg of protein at 0.5 to 150 uM by LC-MS/MS method; format: ADME, tissue-based, Liver; settings: s9, 150 µM
Homo sapiens [8] = organism: Homo sapiens; assay: Ratio of AUC in human patient at 0.25 mg to AUC in human patient at 0.25 mg co-treated with gemfibrozil on various time intervals; format: ADME, organism-based; settings: in vivo
Cytochrome P450 3A5 [9] = target: T2, Cytochrome P450 3A5 (Homo sapiens, UniProt P20815); assay: Unbound intrinsic clearance in human recombinant CYP3A5 expressed in insect cells assessed as enzyme-mediated 2-despiperidyl-2-amino repaglinide formation per nanomole of protein at 0.5 to 150 uM by LC-MS/MS method; format: ADME
Hepatocyte [10] = assay: Unbound intrinsic clearance in human hepatocytes assessed as glucuronide formation measured per 10^6 cells at 0.5 to 150 uM by LC-MS/MS method; format: ADME, cell-based
Cytochrome P450 3A4 [11] = target: T1, Cytochrome P450 3A4; assay: Unbound intrinsic clearance in human recombinant CYP3A4 expressed in insect cells assessed as enzyme-mediated 3'-hydroxy repaglinide formation per nanomole of protein at 0.5 to 150 uM by LC-MS/MS method; format: ADME
Liver microsome [12] = assay: Drug metabolism in human liver microsomes assessed as 2-despiperidyl-2-amino repaglinide formation measured per mg of protein at 0.5 to 150 uM by LC-MS/MS method; format: ADME
Cytochrome P450 2C8 [13] = target: T3, Cytochrome P450 2C8 (Homo sapiens, UniProt P10632); assay: Fraction metabolism via CYP2C8 in human liver microsomes; format: ADME
T3 sequence (P10632 whole entry): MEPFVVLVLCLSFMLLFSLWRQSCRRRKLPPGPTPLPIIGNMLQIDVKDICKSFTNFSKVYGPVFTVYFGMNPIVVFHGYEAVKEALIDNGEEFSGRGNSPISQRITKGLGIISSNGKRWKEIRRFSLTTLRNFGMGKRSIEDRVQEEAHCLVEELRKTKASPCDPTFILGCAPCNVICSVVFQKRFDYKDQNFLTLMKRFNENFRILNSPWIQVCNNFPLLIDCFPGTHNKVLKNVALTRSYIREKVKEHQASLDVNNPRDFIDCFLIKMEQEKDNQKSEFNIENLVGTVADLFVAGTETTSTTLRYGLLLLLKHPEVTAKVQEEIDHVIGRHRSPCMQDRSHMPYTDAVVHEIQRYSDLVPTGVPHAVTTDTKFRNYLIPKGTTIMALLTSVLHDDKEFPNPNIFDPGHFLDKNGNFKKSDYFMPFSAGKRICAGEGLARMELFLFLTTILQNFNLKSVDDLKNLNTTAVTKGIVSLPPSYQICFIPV

Cytochrome P450 2C8 [14] = target: T3, Cytochrome P450 2C8; assay: Fraction metabolism via CYP2C8 in human hepatocytes; format: ADME, cell-based, Hepatocyte
Liver microsome [15] = assay: Unbound intrinsic clearance in human liver microsomes assessed as 3'-hydroxy repaglinide formation measured per mg of protein at 0.5 to 150 uM by LC-MS/MS method; format: ADME
In short: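 Pooled HLM, 0.3 mg/ml, in 0.1 M phosphate pH 7.4 with 10 mM MgCl2 and NADPH regenerating system. Repaglinide at 8 levels, 0.5-150 μM; 37°C, 10 min. Metabolites by LC-MS/MS against authentic standards; fu_inc 0.85. Duplicates on three occasions.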

Homo sapiens [16] = organism: Homo sapiens; assay: Drug metabolism in human patient assessed as fold change in metabolite M2/M4 AUC ratio at 0.25 mg co-treated with montelukast relative to montelukast non-treated patient; format: ADME, organism-based; settings: in vivo
Liver microsome [17] = assay: Drug metabolism in human liver microsomes assessed as 2-despiperidyl-2-amino repaglinide formation by LC-MS/MS method; format: ADME
Homo sapiens [18] = organism: Homo sapiens; assay: Ratio of AUC in human patient at 0.25 mg to AUC in human patient at 0.25 mg co-treated with clarithromycin; format: ADME, organism-based; settings: in vivo
Homo sapiens [19] = organism: Homo sapiens; assay: Drug metabolism in human patient assessed as fold change in metabolite M2/M4 AUC ratio at 0.25 mg co-treated with gemfibrozil on various time intervals relative to gemfibrozil non-treated patient; format: ADME, organism-based; settings: in vivo
Homo sapiens [20] = organism: Homo sapiens; assay: Drug metabolism in human patient assessed as fold change in metabolite M2/M1 AUC ratio at 0.25 mg co-treated with gemfibrozil on various time intervals relative to gemfibrozil non-treated patient; format: ADME, organism-based; settings: in vivo
Hepatocyte [21] = assay: Drug metabolism in human hepatocytes assessed as 3'-hydroxy repaglinide formation measured per 10^6 cells at 0.5 to 150 uM by LC-MS/MS method; format: ADME, cell-based
Cytochrome P450 3A5 [22] = target: T2, Cytochrome P450 3A5; assay: Unbound intrinsic clearance in human recombinant CYP3A5 expressed in insect cells assessed as enzyme-mediated 3'-hydroxy repaglinide formation per nanomole of protein at 0.5 to 150 uM by LC-MS/MS method; format: ADME
Homo sapiens [23] = organism: Homo sapiens; assay: Ratio of AUC in human patient at 0.25 mg to AUC in human patient at 0.25 mg co-treated with cyclosporine; format: ADME, organism-based; settings: in vivo
Cytochrome P450 2C8 [24] = target: T3, Cytochrome P450 2C8; assay: Unbound intrinsic clearance in human recombinant CYP2C8 expressed in insect cells assessed as enzyme-mediated 3'-hydroxy repaglinide formation per nanomole of protein at 0.5 to 150 uM by LC-MS/MS method; format: ADME
[25] = Fraction metabolism via UGT in human hepatocytes; format: ADME, cell-based, Hepatocyte
Liver microsome [26] = assay: Drug metabolism in human liver microsomes assessed as 3'-hydroxy repaglinide formation by LC-MS/MS method; format: ADME
Homo sapiens [27] = organism: Homo sapiens; assay: Drug metabolism in variable SLCO1B1 genotype containing human patient assessed as fold change in metabolite M2/M4 AUC ratio at 0.25 mg co-treated with gemfibrozil relative to gemfibrozil non-treated patient; format: ADME, organism-based; settings: in vivo
Homo sapiens [28] = organism: Homo sapiens; assay: Ratio of AUC in human patient at 0.25 mg to AUC in human patient at 0.25 mg co-treated with trimethoprim; format: ADME, organism-based; settings: in vivo
[29] = Drug metabolism in human hepatic S9 fraction assessed as glucuronide formation by LC-MS/MS method; format: ADME, Liver
Cytochrome P450 2C8 [30] = target: T3, Cytochrome P450 2C8; assay: Fraction metabolism via CYP2C8 in human hepatic S9 fraction; format: ADME, Liver
Cytochrome P450 3A5 [31] = target: T2, Cytochrome P450 3A5; assay: Activity of human recombinant CYP3A5 expressed in insect cells assessed as enzyme-mediated 3'-hydroxy repaglinide formation by LC-MS/MS method; format: ADME
In short: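 Recombinant P450 (CYP2C8 50, CYP3A4 30, CYP3A5 100; units not given) incubated 10 min at 37°C with repaglinide (8 concentrations, 0.5–150 μM) in 0.1 M phosphate pH 7.4, 10 mM MgCl2, NADPH-regenerating system (1 mM NADP+, isocitrate/isocitrate dehydrogenase). Quenched with ice-cold methanol plus indomethacin internal standard. M1, M2, M4 quantified by LC-MS/MS against authentic standards. Michaelis-Menten fit; mean ± SD, n=3.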

T2 sequence (P20815 whole entry): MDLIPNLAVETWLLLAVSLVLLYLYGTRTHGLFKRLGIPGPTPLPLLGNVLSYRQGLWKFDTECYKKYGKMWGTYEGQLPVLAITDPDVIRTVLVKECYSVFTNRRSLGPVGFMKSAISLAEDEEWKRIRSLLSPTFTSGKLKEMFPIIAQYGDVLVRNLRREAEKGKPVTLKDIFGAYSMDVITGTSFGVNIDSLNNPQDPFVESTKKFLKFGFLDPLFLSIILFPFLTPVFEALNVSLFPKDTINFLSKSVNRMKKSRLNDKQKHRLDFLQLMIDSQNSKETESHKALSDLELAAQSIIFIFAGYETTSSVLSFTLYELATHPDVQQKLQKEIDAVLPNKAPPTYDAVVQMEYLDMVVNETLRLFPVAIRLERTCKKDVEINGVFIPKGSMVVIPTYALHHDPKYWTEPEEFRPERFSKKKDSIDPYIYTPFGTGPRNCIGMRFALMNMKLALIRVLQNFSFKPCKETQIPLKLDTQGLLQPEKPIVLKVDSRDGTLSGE
T1 sequence (P08684 whole entry): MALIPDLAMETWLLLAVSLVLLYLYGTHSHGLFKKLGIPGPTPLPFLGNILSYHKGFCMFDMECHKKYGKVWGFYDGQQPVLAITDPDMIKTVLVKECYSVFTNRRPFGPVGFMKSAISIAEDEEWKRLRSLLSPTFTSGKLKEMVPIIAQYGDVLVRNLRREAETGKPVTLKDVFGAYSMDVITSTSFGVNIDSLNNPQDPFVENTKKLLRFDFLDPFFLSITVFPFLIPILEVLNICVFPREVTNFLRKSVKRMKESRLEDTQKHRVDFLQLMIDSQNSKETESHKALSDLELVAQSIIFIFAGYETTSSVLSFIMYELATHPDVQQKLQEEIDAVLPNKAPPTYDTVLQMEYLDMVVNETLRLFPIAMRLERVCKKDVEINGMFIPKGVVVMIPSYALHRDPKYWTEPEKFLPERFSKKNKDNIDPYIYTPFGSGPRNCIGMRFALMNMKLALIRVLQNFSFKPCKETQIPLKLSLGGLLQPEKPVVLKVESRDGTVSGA

With `CCOc1cc(CC(=O)N[C@@H](CC(C)C)c2ccccc2N2CCCCC2)ccc1C(=O)O` [REPAGLINIDE] the Km [1] was 53 µM, the Ratio (Homo sapiens [2]) was 1.4 and the “fold change (FC)” value (Homo sapiens [3]) was 1.1. For the same molecule, the Fm (Cytochrome P450 3A4 [4]) was 0.2, the Km [5] was 28 µM and the “fold change (FC)” value (Homo sapiens [6]) was 0.8. It also gave a CL free [7] of 1.8 µL/min/mg, a Ratio (Homo sapiens [8]) of 5 and a CL free (Cytochrome P450 3A5 [9]) of 1.4 µL/min/nmol. For the same molecule, the CL free (Hepatocyte [10]) was 0.13 uL/min/10^6cells, the CL free (Cytochrome P450 3A4 [11]) was 2 µL/min/nmol and the Vmax (Liver microsome [12]) was 170 pmol/min/mg. It also gave a Fm (Cytochrome P450 2C8 [13]) of 0.63, a Fm (Cytochrome P450 2C8 [14]) of 0.49 and a CL free (Liver microsome [15]) of 18 µL/min/mg. For the same molecule, the “fold change (FC)” value (Homo sapiens [16]) was 0.98, the Km (Liver microsome [17]) was 47 µM and the Ratio (Homo sapiens [18]) was 1.4. For the same molecule, the “fold change (FC)” value (Homo sapiens [19]) was 0.94, the “fold change (FC)” value (Homo sapiens [20]) was 0.39 and the Vmax (Hepatocyte [21]) was 28 pmol/min/10^6cells. It also gave a CL free (Cytochrome P450 3A5 [22]) of 0.19 µL/min/nmol, a Ratio (Homo sapiens [23]) of 2.4 and a CL free (Cytochrome P450 2C8 [24]) of 70 µL/min/nmol. For the same molecule, the Fm [25] was 0.02, the Km (Liver microsome [26]) was 9 µM and the “fold change (FC)” value (Homo sapiens [27]) was 6.4. The Ratio (Homo sapiens [28]) was 1.6, the Km [29] was 47 µM and the Fm (Cytochrome P450 2C8 [30]) was 0.41. The Km (Cytochrome P450 3A5 [31]) was ≥ 150 µM.
